Results published in publication PMC5625158 (Pharmacology Research & Perspectives, 2017).
pIC50: −log10 of the molar value.

Legend:
liver and lung fibrosis = conditions: ref Henderson et al. 2013; cited from earlier work
obese ZSF1 rats [1] = test: Renal function in obese ZSF1 rat diabetic nephropathy model; type: in vivo; conditions: for Urinary protein/creatinine ratio (UPCR): 28 weeks
obese ZSF1 rats [2] = test: Kidney histology in ZSF1 rats; type: in vivo, rat
How it was run: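 At study end, both kidneys were formalin-fixed, paraffin-embedded and stained with H&E, PAS and Masson's trichrome for light microscopy. Tubular, interstitial, vascular and glomerular changes were graded 0–5 (normal to severe). Collagen deposition was graded 0–5 by blue-stained area size and intensity. Group sizes were n = 8 lean and n = 12 per obese group, with 28 weeks of diet dosing.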

[3] = Body weight, food and water intake in ZSF1 rats; type: in vivo, rat; conditions: data not shown
How it was run: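 Male obese ZSF1 rats received the test compound in a medicated chow diet from 16 weeks of age for 28 weeks. Before each collection they were acclimated for at least 3 days to single housing in metabolic cages. Body weight and food and water consumption were recorded at every urine and blood collection, at weeks −2, 1, 2, 4, 6, 8, 12, 16, 21, 24 and 28.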

[4] = system: Human primary kidney fibroblasts (HPKF); test: Kidney fibroblast fibrosis assay; type: cell-based
How it was run: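 Primary human kidney fibroblasts were grown on collagen I-coated plates at 37°C in 5% CO2 and serum-starved overnight. They were then given various concentrations of test compound for 24 h. In TGF-β arms, compound was added 1 h before recombinant human TGF-β1 (5 ng/mL final, 24 h). Marker mRNA was measured by RNA extraction, reverse transcription and real-time PCR.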

[5] = system: postmenopausal women with osteoporosis; conditions: cited from earlier work
platelet aggregation = conditions: ref Hutchinson et al. 2003; cited from earlier work
[6] = system: α1β1, α2β1, α3β1, α4β1, α6β1, α9β1, α10β1, α11β1, and αIIbβ3 integrins; test: Thermal shift assay; type: binding, Human; conditions: Twenty μM MK‐0429
How it was run: (§1)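 Differential scanning fluorimetry was run on a real-time PCR instrument. Recombinant integrins (the α1β1–αIIbβ3 panel was recombinant human) were reconstituted in assay buffer with Sypro orange, and test compound was added at 20 µM. ΔTm was calculated against a DMSO control. Runs were in triplicate across three independent experiments.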

[7] = system: men with hormone‐refractory prostate cancer and bone metastases; conditions: ref Rosenthal et al. 2010; cited from earlier work
αvβ3 = αvβ3 (Homo sapiens, UniProt P05106+P06756); conditions: ref Hutchinson et al. 2003; cited from earlier work
αvβx integrins = test: Thermal shift assay, αvβx integrins; type: binding; conditions: Fig. S1B
How it was run: as §1

human podocytes = test: Podocyte cell viability; type: cell-based; conditions: 48 h treatment, unpublished data
obese ZSF1 rats [8] = test: Kidney collagen I and III protein by immunohistochemistry in ZSF1 rats; type: in vivo, rat; conditions: 400 mg/kg/day, versus obese vehicle
How it was run: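 Kidneys were taken at study end, formalin-fixed and paraffin-embedded, then deparaffinized and rehydrated. Sections were stained with rabbit polyclonal anti-collagen I (2 ug/mL) or anti-collagen III (3 ug/mL), developed with an HRP-polymer kit and counterstained with hematoxylin. Whole slides were scanned at 20x, and positive stain area was quantified by a colour-deconvolution algorithm. Dosing was in diet for 28 weeks.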

[9] = system: osteoplastic bone resorption; conditions: ref Hutchinson et al. 2003; cited from earlier work
obese ZSF1 rats [10] = test: Kidney fibrosis marker gene expression by RT-PCR in ZSF1 rats; type: in vivo, rat; conditions: dose not given
How it was run: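 Kidney cortex was snap-frozen, homogenized in TRIzol and column-purified for RNA. A 2 µg RNA sample was reverse-transcribed, and rat TaqMan probes were used for qPCR. Ct values were normalized to the geomean of POLR2A and B2M and quantified by the 2^-ΔΔCT method relative to the obese vehicle group. Treatment was in diet for 28 weeks (n = 12 per obese group).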

αvβ3, sequence (P06756 31-992 limits assumed): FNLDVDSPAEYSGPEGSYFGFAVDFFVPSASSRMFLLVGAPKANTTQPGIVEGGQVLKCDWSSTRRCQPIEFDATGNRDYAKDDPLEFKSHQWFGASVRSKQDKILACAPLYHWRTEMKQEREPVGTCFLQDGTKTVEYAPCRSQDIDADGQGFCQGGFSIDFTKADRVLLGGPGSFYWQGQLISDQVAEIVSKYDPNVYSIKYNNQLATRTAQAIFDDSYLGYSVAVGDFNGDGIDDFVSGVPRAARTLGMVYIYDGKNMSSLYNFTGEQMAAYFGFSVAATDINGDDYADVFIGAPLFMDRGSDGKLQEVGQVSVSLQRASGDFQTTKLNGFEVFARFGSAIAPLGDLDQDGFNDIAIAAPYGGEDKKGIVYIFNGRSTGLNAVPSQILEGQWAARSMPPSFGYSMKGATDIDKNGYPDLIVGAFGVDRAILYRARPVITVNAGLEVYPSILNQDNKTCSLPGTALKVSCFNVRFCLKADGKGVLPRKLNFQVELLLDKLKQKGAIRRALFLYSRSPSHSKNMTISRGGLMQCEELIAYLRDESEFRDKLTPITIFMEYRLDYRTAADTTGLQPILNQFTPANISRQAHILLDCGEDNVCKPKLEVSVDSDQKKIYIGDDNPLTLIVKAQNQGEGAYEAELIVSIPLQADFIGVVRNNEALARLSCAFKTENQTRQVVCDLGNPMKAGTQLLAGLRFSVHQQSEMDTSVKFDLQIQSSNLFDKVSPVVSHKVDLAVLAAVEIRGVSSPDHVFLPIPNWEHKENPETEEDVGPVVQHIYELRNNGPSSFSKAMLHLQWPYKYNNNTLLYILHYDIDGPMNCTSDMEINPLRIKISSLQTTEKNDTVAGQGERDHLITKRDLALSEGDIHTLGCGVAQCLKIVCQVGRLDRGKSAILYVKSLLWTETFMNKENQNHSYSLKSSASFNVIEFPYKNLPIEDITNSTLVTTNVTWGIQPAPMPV
αvβ3, sequence (P05106 27-718 limits assumed): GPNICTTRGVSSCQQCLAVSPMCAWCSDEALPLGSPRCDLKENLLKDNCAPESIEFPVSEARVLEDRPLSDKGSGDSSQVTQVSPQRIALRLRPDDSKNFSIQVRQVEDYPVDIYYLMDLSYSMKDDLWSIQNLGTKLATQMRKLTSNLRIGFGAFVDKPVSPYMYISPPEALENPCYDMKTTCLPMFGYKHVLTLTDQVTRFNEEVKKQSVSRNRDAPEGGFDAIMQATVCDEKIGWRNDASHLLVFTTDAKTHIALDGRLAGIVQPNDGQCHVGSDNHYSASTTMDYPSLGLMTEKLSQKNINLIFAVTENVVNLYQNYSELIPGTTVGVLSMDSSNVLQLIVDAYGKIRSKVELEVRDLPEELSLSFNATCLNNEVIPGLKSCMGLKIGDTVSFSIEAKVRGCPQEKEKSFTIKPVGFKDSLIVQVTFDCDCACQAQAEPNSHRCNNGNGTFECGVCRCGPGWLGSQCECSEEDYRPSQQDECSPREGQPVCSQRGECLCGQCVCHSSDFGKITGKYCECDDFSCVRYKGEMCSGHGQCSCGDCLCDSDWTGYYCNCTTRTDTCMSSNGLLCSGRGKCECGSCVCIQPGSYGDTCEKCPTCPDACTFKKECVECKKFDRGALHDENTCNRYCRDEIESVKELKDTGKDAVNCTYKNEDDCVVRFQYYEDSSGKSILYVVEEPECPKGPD

In the case of CC(C)(C)c1cc(Br)cc([C@H](CC(=O)O)NC(=O)CNC(=O)c2cc(O)cc(NC3=NCC(O)CN3)c2)c1 (some centres unmarked) [CWHM12], the “Liver and lung fibrosis” value (liver and lung fibrosis) is given as “attenuated”.
With CCOC(=O)[C@H](CCc1ccccc1)N[C@@H](C)C(=O)N1CCC[C@H]1C(=O)O [Enalapril, enalapril] the “Urinary protein/creatinine ratio (UPCR)” value (obese ZSF1 rats [1]; 10 mg/kg/day in diet) was “significantly decreased”, the “Glomerular filtration rate (GFR)” value (obese ZSF1 rats [1]; enalapril 10 mg/kg/day in diet) was “improvement” and the “Kidney fibrosis score (Masson's trichrome)” value (obese ZSF1 rats [2]; 10 mg/kg/day, 28 weeks, versus obese vehicle) was “significantly decreased”.
For COc1ccc([C@H](CC(=O)O)N2CCN(CCCc3ccc4c(n3)NCCC4)C2=O)cn1 [MK‐0429], the Body weight [3] was “no significant effects”, the Food intake [3] was “no significant effects” and the Water intake [3] was “no significant effects”. For the same molecule, the “Expression of Collagen type I alpha‐1 chain (Col IA1)” value ([4]; HPKF ± TGF‐β) was “partially inhibited”, the “Expression of connective tissue growth factor (CTGF)” value ([4]; HPKF ± TGF‐β) was “strongly suppressed” and the “Expression of α‐smooth muscle actin (αSMA)” value ([4]; HPKF ± TGF‐β) was “partially inhibited”. For the same molecule, the pIC50 ([4]; read-out: Inhibition of PAI‐1 gene expression IC50, HPKF, absence of TGF‐β, 24 h) was 7.25, the “Urinary protein/creatinine ratio (UPCR)” value (obese ZSF1 rats [1]; 400 mg/kg/day in diet) was “significantly later onset in its effects to reduce” and the “Bone mineral density at spine and hip (multiple endpoints)” value ([5]; phase II, postmenopausal women with osteoporosis, ref Murphy et al. 2005) was “improvement”. For the same molecule, the “Tolerability in Phase II trials” value ([5]; ref Hutchinson et al. 2003, Coleman et al. 2004, Murphy et al. 2005, Rosenthal et al. 2010) was “well tolerated”, the “Activity in platelet aggregation assay” value (platelet aggregation) was “inactive” and the “Binding to other integrins (thermal shift assay)” value [6] was “does not bind and No”. The Bone turnover [7] was “significantly reduced”, the αvβ3 ligand binding (αvβ3) was “inhibits” and the “Shift of melting temperatures of αvβx integrins” value (αvβx integrins) was “dramatic shift”. The “Effect on cell viability” value (human podocytes) was “without affecting cell viability”, the “Decrease of Type I collagen positive stain (% of area), kidney IHC” value (obese ZSF1 rats [8]) was “significantly decreased” and the “Decrease of Type III collagen positive stain (% of area), kidney IHC” value (obese ZSF1 rats [8]) was “significantly decreased”. The Glomerular injury score (obese ZSF1 rats [2]; 0–5 scale, data not shown) was “no significant effect”, the Tubular injury score (obese ZSF1 rats [2]; 0–5 scale, data not shown) was “no significant effect” and the Osteoplastic bone resorption [9] was “inhibits”. The “αSMA mRNA expression, kidney” value (obese ZSF1 rats [10]) was “significantly decreased”.
